Reference: PubChem BioAssay AID2237 (Johns Hopkins Ion Channel Center, 2010)
In all, about 310,000 compounds went through this assay and about 1,500 (0.48%) were called active.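 The calls were made as follows: active = B-score above 5 SD of library B-scores, and initial fluorescence ratio not above library mean plus 5 SD; inactive = the rest.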 What follows is part of a selection rich in actives, with near analogues and random picks from the rest.

These molecules were tested against Short transient receptor potential channel 4 (Mus musculus) (UniProt Q9QUQ5) (assay: activators of mouse TRPC4 channel, primary screen, Fluo4 calcium, HEK293 TRPC4beta/mu-opioid cells (AID 2237;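 as to B-score: positive B-score marks a calcium rise read as TRPC4 activation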)). Conditions: Fluo4 calcium fluorescence, at 10 µM; active compounds read high.
In short: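 Assay system: HEK293 cells stably co-expressing mouse TRPC4beta and mu-opioid receptor / Timing: Fluo4 dye loading 45 min at room temperature, 110 s recording / Signal: Fluo4 calcium-sensitive dye fluorescence, kinetic, 1 Hz baseline / Read-out: integrated baseline-normalised fluorescence ratio, converted to per-well B score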

Short transient receptor potential channel 4 (Mus musculus), sequence (Q9QUQ5 whole entry, looked up): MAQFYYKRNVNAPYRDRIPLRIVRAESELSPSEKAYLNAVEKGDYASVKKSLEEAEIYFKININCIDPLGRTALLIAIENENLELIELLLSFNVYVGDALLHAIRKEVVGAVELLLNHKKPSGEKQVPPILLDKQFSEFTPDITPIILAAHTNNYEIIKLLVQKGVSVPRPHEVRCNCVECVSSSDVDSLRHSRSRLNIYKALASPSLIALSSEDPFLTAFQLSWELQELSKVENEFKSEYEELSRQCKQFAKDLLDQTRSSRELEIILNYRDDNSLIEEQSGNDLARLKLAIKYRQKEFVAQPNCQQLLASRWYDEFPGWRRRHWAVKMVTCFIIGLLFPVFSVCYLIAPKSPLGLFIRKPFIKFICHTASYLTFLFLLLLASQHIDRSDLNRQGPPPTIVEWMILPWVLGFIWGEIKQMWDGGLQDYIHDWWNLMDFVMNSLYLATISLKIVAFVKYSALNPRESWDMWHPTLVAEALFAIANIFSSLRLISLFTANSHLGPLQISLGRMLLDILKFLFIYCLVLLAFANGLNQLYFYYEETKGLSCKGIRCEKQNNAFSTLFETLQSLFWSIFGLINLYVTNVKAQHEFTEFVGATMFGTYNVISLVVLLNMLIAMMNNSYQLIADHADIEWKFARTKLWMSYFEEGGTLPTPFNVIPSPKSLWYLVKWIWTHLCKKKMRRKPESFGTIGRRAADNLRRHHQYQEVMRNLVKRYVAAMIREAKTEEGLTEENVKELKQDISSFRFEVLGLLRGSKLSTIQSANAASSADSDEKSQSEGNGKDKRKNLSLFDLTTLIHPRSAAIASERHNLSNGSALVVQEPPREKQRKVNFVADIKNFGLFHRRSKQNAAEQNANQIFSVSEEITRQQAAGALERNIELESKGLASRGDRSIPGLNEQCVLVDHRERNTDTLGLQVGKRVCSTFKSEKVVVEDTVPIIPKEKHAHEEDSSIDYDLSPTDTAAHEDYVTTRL

Q: How did the B-score turn out when `Clc1ccc(-c2cc(-c3ccccn3)on2)c(Cl)c1` was run?
A: inactive

Q: How did the B-score turn out when `CNC(=O)COC(=O)c1cc(-c2ccc(OC)cc2)nc2ccccc12` was run?
A: inactive

Q: How did the B-score turn out when `CCSc1nc(O)c(C(c2cccc(OC)c2)c2c(O)nc(SCC)[nH]c2=O)c(=O)[nH]1` was run?
A: inactive

Q: Which B-score does the source give for `Cc1ccc(-c2nn(-c3ccccc3)cc2CN(Cc2ccccc2)C(=O)CCC(=O)O)o1` here?
A: inactive

Q: How did the B-score turn out when `CCOc1ccccc1CNS(=O)(=O)c1cc(-c2cc(C)no2)ccc1C` was run?
A: inactive

Q: How did the B-score turn out when `O=C1CCN(C(=O)Nc2ccccc2)N1` was run?
A: inactive

Q: How did the B-score turn out when `Cc1nc(/N=C(\N)NC(=O)NC2CCCCC2)nc2ccccc12` was run?
A: 90 (active)

Q: For `CC(=O)N1CC2(C)CN(C(C)=O)CC(C)(C1)C2=O`, which B-score is on record?
A: inactive

Q: With `CC(=O)c1nc2ccccc2n1Cc1ccccc1` as the molecule, how does the B-score read?
A: inactive

Q: With `CCNS(=O)(=O)c1ccc(CCC(=O)N2CCN(c3ccc(OC)cc3)CC2)cc1` as the molecule, how does the B-score read?
A: inactive

Q: `CN1CCN(C(=O)CCc2ncc(C(F)(F)F)cc2Cl)CC1` was tested. Which B-score did it give?
A: inactive

Q: With `COc1ccc(CN2CCNC(=O)C2CC(=O)N(C)Cc2ccccn2)cc1OC` (configuration not stated) as the molecule, how does the B-score read?
A: inactive

Q: Which B-score does the source give for `CC(C)Oc1ccc(CCC(=O)NNC(=S)NCc2ccccc2)cc1` here?
A: 123 (active)

Q: With `COc1ccc(C(=O)NC(=S)NNC(=O)c2c(-c3ccccc3)noc2C)cc1` as the molecule, how does the B-score read?
A: 133 (active)

Q: `COc1ccc(-n2nc(C(=O)NCC(=O)Nc3cccc(C)n3)c3ccccc3c2=O)cc1` was tested. Which B-score did it give?
A: inactive

Q: How did the B-score turn out when `COc1ccc(Cl)cc1S(=O)(=O)N1CCC(O)(c2ccc(Cl)cc2)CC1` was run?
A: inactive

Q: How did the B-score turn out when `COC(=O)c1sc(-c2ccc(C(C)(C)C)cc2)cc1NC(=O)/C=C/C(=O)O` was run?
A: inactive

Q: For `COc1ccc(CNC(=O)c2ccc3oc(C(C)C)nc3c2)cc1`, which B-score is on record?
A: inactive

Q: `CCCc1ccc(OCCNC(=O)c2ccco2)cc1` was tested. Which B-score did it give?
A: inactive

Q: How did the B-score turn out when `O=C(NCc1cccnc1)c1cnc2ccccc2n1` was run?
A: inactive

Q: For `O=S(=O)(NCCc1ccncc1)c1ccccc1`, which B-score is on record?
A: inactive

Q: How did the B-score turn out when `COc1ccc(Cl)cc1C(=O)NNC(=O)c1nc2nc(C)cc(C)n2n1` was run?
A: inactive

Q: Which B-score does the source give for `CCN(CC)CCN(C(=O)c1cc(Cl)sc1Cl)c1nc2cc3c(cc2s1)OCO3` here?
A: inactive

Q: For `CCCCC(=O)NNC(=S)NC(=O)C(c1ccccc1)c1ccccc1`, which B-score is on record?
A: 152 (active)

Q: Which B-score does the source give for `CC(Oc1ccc2ccccc2c1)C(=O)NNC(=S)NC(=O)c1ccco1` (configuration not stated) here?
A: 65 (active)

Q: How did the B-score turn out when `CN(C)C(CNC(=O)Cc1ccc([N+](=O)[O-])cc1)c1ccccc1` (configuration not stated) was run?
A: 179 (active)

Q: Which B-score does the source give for `O=C(C1=C[C@H](C2CC2)C[C@H](OCc2ccc(CO)cc2)O1)N1CCN(Cc2ccccc2)CC1` here?
A: inactive

Q: With `COc1ccc(NC(=O)c2cc([N+](=O)[O-])ccc2NC(=O)CNC2CCCCC2C)c(OC)c1` (configuration not stated) as the molecule, how does the B-score read?
A: inactive

Q: `CCOc1ccccc1C1CC(c2ccc(Cl)cc2)Nc2nc(N)nn21` (configuration not stated) was tested. Which B-score did it give?
A: 116 (active)

Q: `COc1ccc(-n2nc(C(=O)NCC(=O)N3CCC(C(N)=O)CC3)c3ccccc3c2=O)cc1OC` was tested. Which B-score did it give?
A: inactive

Q: Which B-score does the source give for `CC(=O)c1ccc(N2CCN(CC(O)c3ccccc3)CC2)cc1` (configuration not stated) here?
A: 63 (active)

Q: `CC(NC(=O)C(C)(C)C)C(c1cccs1)N1CCN(Cc2ccccc2)CC1` (configuration not stated) was tested. Which B-score did it give?
A: inactive

Q: How did the B-score turn out when `S=C(Nc1ccc(Br)cc1Cl)NC1CCN(Cc2ccccc2)CC1` was run?
A: 57 (active)

Q: How did the B-score turn out when `COn1c(-c2ccc(Cl)cc2Cl)nc2ncccc21` was run?
A: inactive

Q: For `CCOc1ccc(N(CC(=O)NCCOc2ccccc2OC)S(=O)(=O)c2ccccc2)cc1`, which B-score is on record?
A: inactive

Q: `CN(CCc1ccccn1)C(=O)c1ccc(OC2CCN(CCc3ccccc3)CC2)cc1` was tested. Which B-score did it give?
A: inactive

Q: `C=C(C)CSc1nnc(-c2ccc(C)cc2)n1N` was tested. Which B-score did it give?
A: inactive

Q: How did the B-score turn out when `CC1(C)N=C(c2ccccn2)C(C)(C)N1O` was run?
A: inactive

Q: For `CC1(C)C2CCC13CS(=O)(=O)NC3C2` (configuration not stated), which B-score is on record?
A: inactive

Q: `Cc1ccc(C(=O)NCC(=O)OCC(=O)NC2CCCCCCC2)cc1` was tested. Which B-score did it give?
A: inactive

Q: Which B-score does the source give for `C/C(=N/OC(=O)c1ccc(Br)cc1)c1ccc(C)cc1` here?
A: inactive

Q: How did the B-score turn out when `COc1cc(C(=O)Nn2c(CC(C)C)nc3ccccc3c2=O)cc(OC)c1OC` was run?
A: inactive

Q: For `CCOc1ccc(OCc2ccc(C(=O)N(C)c3ccccc3)o2)cc1`, which B-score is on record?
A: inactive

Q: With `COC(=O)CC(=O)N1CCN(c2ccc(Cl)c(Cl)c2)CC1` as the molecule, how does the B-score read?
A: inactive

Q: How did the B-score turn out when `Cc1ccc(C23CC4CC(CC(C(=O)NCC(=O)O)(C4)C2)C3)cc1` was run?
A: inactive

Q: For `CCOc1ccc(NS(=O)(=O)c2ccc(C(=O)NCC(c3ccccc3OC)N3CCCC3)cc2)cc1` (configuration not stated), which B-score is on record?
A: inactive

Q: For `O=C(CCc1ccccc1)NNC(=O)COc1ccc(Cl)cc1`, which B-score is on record?
A: inactive
